# High-throughput results as filed in PubChem BioAssay.
# An excerpt weighted towards active compounds, which were near 2.5% of everything screened.
# E-selectin induc: E-selectin induction in HUVECs, primary screen, imaging, HUVEC, immunofluorescence imaging, single point; P16581; normalized: neutral wells 0, TNF-alpha wells 100; activation, % at 7.58 µM; 260,000 tested, 0.37% active;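 active = mean E-selectin-positive cell signal at least 10% of the positive control, reached in at least 60% of replicates, without over 20% cell loss; inconclusive = no rule given, readout overlaps actives, possibly toxicity-flagged; inactive = the rest, including those meeting only one limit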
#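 System: HUVEC, human umbilical vein endothelial cells; quantity: 3,000 cells/well; buffer or medium: EGM-2 medium, gelatin-coated wells; dosing: single-point compound dose; detection: immunofluorescence imaging; evaluation: % PE-positive cells; benchmarks: TNF-alpha, DMSO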
# DENV2 CPE: inhibitors of DENV2 cytopathic effect, primary screen, cell-based, plate reader, single concentration | CPE inhibition, % at 9.99 µM | 350,000 tested, 1.7% active | DENV2-infected cells, cytopathic effect rescue; in the data active = CPE inhibition above about 20%, passing the limit was not always enough; inconclusive = no clear call, values can overlap the other calls; tested in BHK-21 cells;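 also: 0% = median of neutral control wells and 100% = median of positive control wells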
# SIRT5 block: SIRT5 desuccinylase inhibitors, primary screen, biochemical, fluorescence imaging, single point, set 5; NAD-dependent protein deacylase sirtuin-5, mitochondrial (Homo sapiens), Q9NXA8; Purified SirT5, succinyl-peptide AMC, trypsin-coupled fluorescence; inhibition, % at 15 µM; 330,000 tested, 1.1% active; in the data active = inhibition above about 15%; inconclusive = no clear call, values can overlap the other calls
# Target sequence (Q9NXA8 whole entry, looked up): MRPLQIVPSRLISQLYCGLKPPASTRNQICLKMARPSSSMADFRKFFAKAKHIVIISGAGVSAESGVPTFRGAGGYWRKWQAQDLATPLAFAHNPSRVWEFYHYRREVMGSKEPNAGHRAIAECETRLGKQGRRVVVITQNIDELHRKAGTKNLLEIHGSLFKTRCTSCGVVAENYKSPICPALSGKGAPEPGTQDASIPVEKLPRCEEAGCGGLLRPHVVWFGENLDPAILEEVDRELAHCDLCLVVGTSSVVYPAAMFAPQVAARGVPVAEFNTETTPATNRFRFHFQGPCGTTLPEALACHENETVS
# PglD inh: C. jejuni PglD acetyltransferase inhibitors, primary screen, biochemical, DTNB colorimetric, single point | 360,000 tested, 0.098% active | inhibition, % at 12.5 µM | UDP-N-acetylbacillosamine N-acetyltransferase PglD (Campylobacter jejuni) | purified PglD enzyme, DTNB colorimetric CoA detection; in the data active = inhibition above about 16%, passing the limit was not always enough; inconclusive = no clear call, values can overlap the other calls
# ERAP1 HTS inh: human ERAP1 aminopeptidase inhibitors, primary screen, biochemical, single point, plate reader | AID 652197, 2013 | inhibition, % at 10.7 µM | Endoplasmic reticulum aminopeptidase 1 (Homo sapiens), Q9NZ08 | recombinant ERAP1, Leu-AMC fluorescence, 60 min | 340,000 tested, 0.15% active;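 active = mean replicate inhibition of at least 30%, or all replicates individually reaching that 30% level; inactive = mean below 30% and not every replicate reaching it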;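 also: 0% = neutral control wells and 100% = L-leucinethiol positive control wells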
# An asterisk follows results filed as active; ? = inconclusive; . = no result shown.
SMILES,E-selectin induc,DENV2 CPE,SIRT5 block,PglD inh,ERAP1 HTS inh
C[C@@H]1CN([C@@H](C)CO)C(=O)c2cc(NC(=O)CCN3CCOCC3)ccc2O[C@@H]1CN(C)S(=O)(=O)c1ccc(F)cc1,0,4,-2,-2,9
CCNC(=O)[C@@H]1[C@@H](CO)[C@@H]2Cn3c(ccc(C4=CCCCC4)c3=O)[C@H]1N2Cc1ccncc1,0,-4,-22,1,0
Cc1cccc(C)c1NC(=O)C1=C(O)c2sccc2N(C)S1(=O)=O,.,1,21*,.,9
Cc1ccccc1C(=O)Nc1ccc2nc3n(c(=O)c2c1)CCCC3,0,-1,-2,6,0
Cc1cc(C(=O)Nc2cccc3c2O[C@@H](CN(C)Cc2ccc(Oc4ccccc4)cc2)[C@H](C)CN([C@H](C)CO)C3=O)n(C)n1,-12,2,22*,-1,-2
Cc1cccc(C)c1NC(=O)C(C1CC1)n1c(=O)c(-c2ccccc2)nc2ccccc21 (stereo not drawn),0,-2,3,.,-1
COc1ccc(CNC(=O)CCn2ccc3cc(S(=O)(=O)N4CCCC4)ccc32)cc1,0,6,34*,5,0
O=c1cn[nH]c2ccc(Br)cc12,0,9,-1,.,-7
COc1ccc(NC(=O)N(C)C[C@H]2Oc3c(NS(=O)(=O)c4cn(C)cn4)cccc3C(=O)N([C@@H](C)CO)C[C@@H]2C)cc1,39*,26*,3,-16,2
CCOC(=O)/C(CCC[N+](C)(CC)CC)=N\O,0,-4,-6,.,111*
CCn1cc(C(=O)O)c(=O)c2cc(F)c(N3CCN(C)CC3)cc21,.,28*,1,3,-1
COCc1cccc(-c2csc(C(N)c3ccc(F)c(F)c3)n2)c1 (stereo not drawn),0,21*,.,-8,-1
COCC(C)NC(=O)CCS(=O)(=O)c1nc(-c2ccc(OC)cc2)cc(C(F)(F)F)n1 (stereo not drawn),.,.,.,20,.
C/C=C/c1cnc2c(c1)C(=O)N([C@H](C)CO)C[C@@H](C)[C@@H](CN(C)C(=O)Nc1ccccc1F)O2,0,30*,-7,.,2
COc1ccc(CN(C)C[C@H]2Oc3ccc(NS(=O)(=O)c4c(C)noc4C)cc3C(=O)N([C@H](C)CO)C[C@H]2C)cc1,20,29*,11,-4,2
COc1ccc(NC(=O)Nc2ccc3c(c2)CC(=O)N([C@@H](C)CO)C[C@H](C)[C@H](CN(C)CC2CC2)O3)cc1,2,8,-1,-1,2
C[C@@]12C(=O)N(CCc3c[nH]c4ccccc34)CC(=O)N1[C@H]1c3ccccc3OC[C@@H]1[C@@H]2c1ccccc1,0,54*,.,3,0
CCc1cccc(CC)c1N1C(=O)CSCC1=O,0,3,.,-2,0
Clc1ccc(C=Cc2ccccn2)c(Cl)c1,.,38*,-3,-3,-1
COCCNC(=O)c1cc2cc3ccc(OC)cc3nc2o1,0,25*,-109,-1,4
O=C(NCc1ccccc1)[C@H]1[C@H](CO)[C@H]2Cn3c(cccc3=O)[C@@H]1N2CC1CCCC1,0,3,1,-3,-1
O=C(C[C@@H]1CC[C@@H](NS(=O)(=O)c2ccc(F)cc2)[C@@H](CO)O1)N1CCC(Cc2ccccc2)CC1,-1,7,28*,0,1
Cc1ccc(C)c(OCC(=O)NCC(C)(C)N2CCOCC2)c1,.,7,4,-4,-1
COc1cc(OC)cc(C(=O)NCC(=O)NCc2ccccn2)c1,-1,7,-2,2,-1
COc1ccc(Cl)cc1C(=O)NN=C1CCCC1,0,3,-1,.,-4
SMILES,E-selectin induc,DENV2 CPE,SIRT5 block,PglD inh,ERAP1 HTS inh
COc1ccc(S(=O)(=O)N(C)C[C@H]2OCCCC[C@@H](C)Oc3ccc(NS(=O)(=O)c4ccc(F)cc4)cc3C(=O)N([C@@H](C)CO)C[C@@H]2C)cc1,1,-4,23*,-1,0
O=C(COc1ccc(-n2ccnc2)cc1)Nc1cccc(Cl)c1,4,7,23*,.,0
COc1ccccc1S(=O)(=O)N(C)C[C@H]1OCc2ccccc2-c2c(n(C)c3ccccc23)C(=O)N([C@H](C)CO)C[C@@H]1C,11,?,15*,-1,-1
O=C(Cc1ccc2c(c1)OCO2)NN=Cc1ccc([N+](=O)[O-])o1,1,61*,-5,3,-4
Cc1cccc(-c2ccc([C@@H]3[C@@H](CO)N4CCCCN(C(=O)c5ccc6c(c5)OCO6)C[C@H]34)cc2)c1,0,-31,4,4,-4
COc1ccc(Cl)cc1-c1cc(C(=O)Nc2ccccc2)[nH]n1,0,-4,.,1,2
COc1ccc(/C=C2\SC(=S)N(CCCC(=O)Nc3cccc(C(=O)O)c3)C2=O)cc1OC,0,?,9,-9,-18
CC1(C(=O)NCc2cccc(C(F)(F)F)c2)CCN1Cc1ccc(-c2ccccc2)o1 (stereo not drawn),-2,1,0,0,2
O=c1c(-c2c(O)cc(O)c3c2O[C@H](c2ccc(O)cc2)CC3)c(-c2ccc(O)cc2)oc2cc(O)cc(O)c12,.,.,.,5,.
NC(=O)c1ccccc1NC(=O)COC(=O)C1(c2ccccc2)CC1,.,32*,-3,4,0
Cc1cc(C)cc(NC(=O)COC(=O)CCCC2=NS(=O)(=O)c3ccccc3N2)c1,-1,-1,2,.,-2
COc1ccc(NC(=O)Nc2cccc3c2O[C@@H](CN(C)Cc2ccc(C(F)(F)F)cc2)[C@@H](C)CN([C@H](C)CO)C3=O)cc1,0,10,21*,1,-1
Cc1cnc(NC(=O)C2CCCO2)s1 (stereo not drawn),.,.,0,4,1
C[C@H]1CN([C@@H](C)CO)S(=O)(=O)c2ccc(C#Cc3ccc(F)cc3)cc2O[C@@H]1CN(C)S(=O)(=O)c1ccc(F)cc1,0,4,24*,-3,-2
CCS(=O)(=O)N1CCC(C(=O)Nc2cc(Cl)ccc2O)CC1,.,.,.,-4,.
CC(=O)N(C)C[C@@H]1[C@H](c2ccc(-c3ccc(F)cc3)cc2)[C@H](CO)N1C(C)=O,0,1,8,.,-4
